The text below walks through data of ChEMBL document CHEMBL1141363, “Synthesis and evaluation of novel heterocyclic MMP inhibitors” (Bioorg Med Chem Lett, 2007).

The target of assay [1] is 72 kDa type IV collagenase (Homo sapiens, UniProt P08253). In words: Inhibition of MMP2. An outline of the steps:
(§1)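 Catalytic domains used at final levels of 85 nM (MMP-1), 24 nM (MMP-2), 18 nM (MMP-9) and 84 nM (MMP-12). Each enzyme was premixed with compound (serial 1:2 dilutions, 150 to 1.2) for 30 min at 37 °C. Substrate was added in 50 mM Hepes with 5 mM CaCl2 and 0.05% w/w Brij-35, pH 7.5, then incubated 30 min. Fluorescence read at ex 328/em 393 nm over 45 min, every 50 s.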

The target in assay [2] is Macrophage metalloelastase (Homo sapiens, UniProt P39900). In words: Inhibition of MMP12. In a few lines: as §1
Assay [3] deals with Matrix metalloproteinase-9 (Homo sapiens, UniProt P14780). In words: Inhibition of MMP9. An outline of the steps: as §1
Another assay deals with T1, Interstitial collagenase (Homo sapiens, UniProt P03956).
T1 sequence (P03956 whole entry): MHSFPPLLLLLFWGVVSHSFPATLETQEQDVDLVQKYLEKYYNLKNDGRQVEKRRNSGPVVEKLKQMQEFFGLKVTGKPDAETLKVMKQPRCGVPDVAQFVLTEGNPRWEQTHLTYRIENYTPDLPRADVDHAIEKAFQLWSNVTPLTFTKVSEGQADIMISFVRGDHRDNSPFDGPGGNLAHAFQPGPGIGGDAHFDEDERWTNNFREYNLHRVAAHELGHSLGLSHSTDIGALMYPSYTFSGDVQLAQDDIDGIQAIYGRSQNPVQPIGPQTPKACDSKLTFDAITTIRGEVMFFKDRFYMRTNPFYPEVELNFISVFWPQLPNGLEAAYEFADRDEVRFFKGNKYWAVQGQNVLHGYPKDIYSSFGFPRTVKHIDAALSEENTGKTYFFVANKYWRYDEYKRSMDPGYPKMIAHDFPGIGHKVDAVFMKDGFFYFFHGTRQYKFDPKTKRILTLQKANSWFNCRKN
Briefly: Inhibition of MMP1. In a few lines: as §1

Each structure is given as a SMILES string.

Sequence of Matrix metalloproteinase-9 (P14780 whole entry): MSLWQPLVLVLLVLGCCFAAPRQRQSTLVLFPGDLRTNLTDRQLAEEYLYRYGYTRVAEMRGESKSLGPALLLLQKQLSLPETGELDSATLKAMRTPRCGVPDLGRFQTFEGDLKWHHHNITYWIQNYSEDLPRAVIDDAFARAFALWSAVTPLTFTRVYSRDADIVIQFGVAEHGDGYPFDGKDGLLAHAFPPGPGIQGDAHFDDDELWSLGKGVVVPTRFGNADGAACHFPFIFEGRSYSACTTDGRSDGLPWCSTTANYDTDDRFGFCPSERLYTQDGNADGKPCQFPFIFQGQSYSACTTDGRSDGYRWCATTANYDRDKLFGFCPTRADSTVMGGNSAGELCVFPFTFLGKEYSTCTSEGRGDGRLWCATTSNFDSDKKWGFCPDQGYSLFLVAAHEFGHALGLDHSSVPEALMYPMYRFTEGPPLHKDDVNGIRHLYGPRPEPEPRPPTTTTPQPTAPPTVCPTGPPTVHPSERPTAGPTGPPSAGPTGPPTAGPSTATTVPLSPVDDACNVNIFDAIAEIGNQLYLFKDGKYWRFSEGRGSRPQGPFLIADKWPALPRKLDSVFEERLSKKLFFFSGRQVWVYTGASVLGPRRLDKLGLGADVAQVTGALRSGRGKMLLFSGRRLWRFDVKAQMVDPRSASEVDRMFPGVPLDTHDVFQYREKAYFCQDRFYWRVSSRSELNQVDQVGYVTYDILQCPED
Sequence of 72 kDa type IV collagenase (P08253 whole entry, the tested form may be a part): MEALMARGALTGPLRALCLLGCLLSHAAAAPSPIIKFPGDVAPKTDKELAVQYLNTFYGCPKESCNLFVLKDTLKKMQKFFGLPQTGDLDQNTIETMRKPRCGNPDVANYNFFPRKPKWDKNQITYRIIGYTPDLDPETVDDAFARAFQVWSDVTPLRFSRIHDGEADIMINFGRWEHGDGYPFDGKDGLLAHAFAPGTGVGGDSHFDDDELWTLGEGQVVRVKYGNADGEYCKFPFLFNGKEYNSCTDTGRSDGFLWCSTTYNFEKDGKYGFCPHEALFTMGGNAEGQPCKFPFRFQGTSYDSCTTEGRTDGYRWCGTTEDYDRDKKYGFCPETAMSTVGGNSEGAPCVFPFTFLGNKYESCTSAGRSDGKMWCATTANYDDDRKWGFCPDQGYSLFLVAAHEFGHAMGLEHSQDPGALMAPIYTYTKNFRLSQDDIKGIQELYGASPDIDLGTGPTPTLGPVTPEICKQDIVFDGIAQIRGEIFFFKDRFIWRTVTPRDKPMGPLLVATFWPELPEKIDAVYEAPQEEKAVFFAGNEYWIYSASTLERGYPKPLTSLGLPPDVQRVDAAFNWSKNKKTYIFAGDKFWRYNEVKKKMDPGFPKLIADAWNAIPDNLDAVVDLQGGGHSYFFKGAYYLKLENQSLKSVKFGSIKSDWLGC
Sequence of Macrophage metalloelastase (P39900 whole entry): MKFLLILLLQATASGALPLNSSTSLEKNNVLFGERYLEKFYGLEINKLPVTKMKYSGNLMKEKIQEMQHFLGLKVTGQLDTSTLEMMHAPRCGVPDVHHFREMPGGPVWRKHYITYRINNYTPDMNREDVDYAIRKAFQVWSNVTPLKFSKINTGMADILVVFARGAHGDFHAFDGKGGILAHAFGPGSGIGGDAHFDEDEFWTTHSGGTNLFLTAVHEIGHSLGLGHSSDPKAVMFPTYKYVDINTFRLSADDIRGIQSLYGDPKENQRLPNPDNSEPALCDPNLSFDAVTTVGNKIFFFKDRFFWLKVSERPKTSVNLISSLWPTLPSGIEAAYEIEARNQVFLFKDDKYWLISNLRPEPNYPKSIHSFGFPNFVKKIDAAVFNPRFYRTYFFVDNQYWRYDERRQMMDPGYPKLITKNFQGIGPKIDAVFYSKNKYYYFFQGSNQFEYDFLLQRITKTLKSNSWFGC

For orientation: IC50 means the concentration that inhibits the measured activity by half. Turning to `C(=C\c1ccccc1)/Cn1cc(C2=NCCO2)nn1`, the IC50 in assay [1] is 149 µM; in assay [2], 61 µM; in assay [3] it was > 150 µM; against Interstitial collagenase it was > 150 µM.

With `CCCCCCOC(=O)c1cccc(S)n1`, the IC50 stood at 85 µM in assay [1], 105 µM in assay [2], 109 µM in assay [3] and 115 µM at Interstitial collagenase.

Regarding `CCCCCCn1cc(C2=NCCO2)nn1`, the half-maximal inhibitory concentration (IC50) (in assay [1]; in assay [2]; in assay [3]; against Interstitial collagenase) was > 150 µM throughout.

Turning to `c1ccc(Cn2cc(C3=NCCO3)nn2)cc1`, the IC50 (in assay [1]; in assay [2]; in assay [3]; at Interstitial collagenase) was > 150 µM in each case.

Consider `c1ccc(CCCn2cc(C3=NCCO3)nn2)cc1`, for which the half-inhibitory concentration (IC50) (in assay [1]; in assay [2]; in assay [3]; against Interstitial collagenase) was > 150 µM throughout.

For `O=C(OCc1ccc(F)cc1)c1cccc(S)n1`, the IC50 in assay [1] stood at 108 µM; in assay [2] it was 112 µM; in assay [3] it was 120 µM; against Interstitial collagenase it was 120 µM.

Regarding `O=C(OCc1c(F)cccc1F)c1cccc(=S)[nH]1`, the IC50 in assay [1] is 66 µM; in assay [2], 127 µM; in assay [3], 101 µM; at Interstitial collagenase, 92 µM.

Consider `O=C(OCc1cc(F)c(F)cc1F)c1cccc(=S)[nH]1`, for which the IC50 was determined as 90 µM in assay [1], 106 µM in assay [2], 105 µM in assay [3] and 124 µM against Interstitial collagenase.

On to `O=C(OCc1cccc(Oc2ccccc2)c1)c1cccc(S)n1`, for which the IC50 in assay [1] was 46 µM; in assay [2] it was 71 µM; in assay [3] it was 75 µM; against Interstitial collagenase it was 78 µM.

Take `O=C(OCc1ccc(Oc2ccccc2)cc1)c1cccc(S)n1`: the 50% inhibitory concentration (IC50) in assay [1] was found to be 93 µM; in assay [2], 109 µM; in assay [3], 110 µM; against Interstitial collagenase, 114 µM.

On to `O=C(OCc1ccc(Cl)cc1)c1cccc(S)n1`, for which the half-inhibitory concentration (IC50) in assay [1] came to 96 µM; in assay [2], 115 µM; in assay [3], 112 µM; against Interstitial collagenase, 126 µM.

Regarding `O=C(Oc1cccc2ccccc12)c1cccc(=S)[nH]1`, the IC50 in assay [1] was 98 µM; in assay [2], > 150 µM; in assay [3] it was > 150 µM; on Interstitial collagenase it was > 150 µM.

On to `O=C(Oc1ccc2ccccc2c1)c1cccc(S)n1`, for which the IC50 turned out to be 100 µM in assay [1], 101 µM in assay [2], 119 µM in assay [3] and 99 µM on Interstitial collagenase.

With `O=C(OCc1ccc(-c2ccccc2)cc1)c1cccc(=S)[nH]1`, the IC50 was determined as 110 µM in assay [1], 135 µM in assay [2], 150 µM in assay [3] and 119 µM against Interstitial collagenase.

For `O=C(OCc1cccc(-c2ccccc2)c1)c1cccc(=S)[nH]1`, the IC50 turned out to be 42 µM in assay [1], 52 µM in assay [2], 50 µM in assay [3] and 75 µM against Interstitial collagenase.

On to `c1ccc(CCn2nnc(Cc3cccnc3)n2)cc1`, for which the 50% inhibitory concentration (IC50) (in assay [1]; in assay [2]; in assay [3]; against Interstitial collagenase) was > 150 µM each time.

As for `CCCCCOC(=O)c1cccc(=O)[nH]1`, the half-inhibitory concentration (IC50) in assay [1] was determined as 103 µM; in assay [2], 68 µM; in assay [3], 66 µM; against Interstitial collagenase it was 50 µM.

Take `O=C(OC1CCC1)c1cccc(S)n1`: the concentration for half-maximal inhibition (IC50) in assay [1] was > 150 µM; in assay [2] it was > 150 µM; in assay [3], 137 µM; against Interstitial collagenase it was 135 µM.

For `O=C(OCCc1ccccc1)c1cccc(=S)[nH]1`, the IC50 is 119 µM in assay [1], 117 µM in assay [2], 107 µM in assay [3] and 120 µM on Interstitial collagenase.

With `O=C(OCCCc1ccccc1)c1cccc(=S)[nH]1`, the half-inhibitory concentration (IC50) in assay [1] was 100 µM; in assay [2] it was 85 µM; in assay [3] it was 112 µM; against Interstitial collagenase, 95 µM.

Regarding `O=C(OCc1cccc(-c2ccccc2)c1)c1cccc(=O)[nH]1`, the concentration for half-maximal inhibition (IC50) in assay [1] is 33 µM; in assay [2], 99 µM; in assay [3], > 150 µM; at Interstitial collagenase it was 42 µM.

With `O=C(OCc1cccc(Oc2ccccc2)c1)c1cccc(=O)[nH]1`, the IC50 in assay [1] was > 150 µM; in assay [2], 118 µM; in assay [3] it was > 150 µM; against Interstitial collagenase it was 68 µM.

On to `O=C(Oc1cccs1)c1cccc(=O)[nH]1`, for which the IC50 came out at 73 µM in assay [1], 65 µM in assay [2], 70 µM in assay [3] and 56 µM against Interstitial collagenase.

Take `Cc1cccc(COC(=O)c2cccc(S)n2)c1`: the IC50 in assay [1] is 7 µM; in assay [2], 70 µM; in assay [3], 7 µM; against Interstitial collagenase, > 150 µM.

As to `Cc1ccc(COC(=O)c2cccc(=S)[nH]2)cc1`, the IC50 in assay [1] was 98 µM; in assay [2] it was 81 µM; in assay [3] it was 119 µM; against Interstitial collagenase, > 150 µM.

With `O=C(OCc1cccc(C(F)(F)F)c1)c1cccc(=S)[nH]1`, the half-inhibitory concentration (IC50) in assay [1] was found to be 110 µM; in assay [2] it was 134 µM; in assay [3], 126 µM; against Interstitial collagenase, 134 µM.

Consider `COc1cccc(COC(=O)c2cccc(S)n2)c1`, for which the IC50 in assay [1] is 90 µM; in assay [2], 78 µM; in assay [3], 93 µM; on Interstitial collagenase it was 86 µM.

In the case of `O=C(OCCCCOc1ccccc1)c1cccc(S)n1`, the concentration for half-maximal inhibition (IC50) came out at 63 µM in assay [1], 78 µM in assay [2], 83 µM in assay [3] and 138 µM on Interstitial collagenase.

Take `O=C(OCc1cccc(F)c1)c1cccc(S)n1`: the half-maximal inhibitory concentration (IC50) in assay [1] amounted to 124 µM; in assay [2], 151 µM; in assay [3], 107 µM; at Interstitial collagenase, 119 µM.

With `O=C(Oc1ccco1)c1cccc(=O)[nH]1`, the IC50 was found to be 111 µM in assay [1], 76 µM in assay [2], 90 µM in assay [3] and 46 µM against Interstitial collagenase.

As to `O=C(OCc1ccc(C(F)(F)F)cc1)c1cccc(=S)[nH]1`, the IC50 in assay [1] is 125 µM; in assay [2], 94 µM; in assay [3], 141 µM; at Interstitial collagenase, > 150 µM.

With `O=C(Oc1ccsc1)c1cccc(=O)[nH]1`, the IC50 in assay [1] came to 65 µM; in assay [2], 62 µM; in assay [3], 67 µM; on Interstitial collagenase it was 39 µM.

As for `COc1ccc(COC(=O)c2cccc(S)n2)cc1`, the concentration for half-maximal inhibition (IC50) in assay [1] came out at 91 µM; in assay [2], 96 µM; in assay [3] it was 95 µM; at Interstitial collagenase it was 108 µM.

In the case of `O=C(OCc1ccccc1Br)c1cccc(S)n1`, the IC50 is 108 µM in assay [1], > 150 µM in assay [2], > 150 µM in assay [3] and > 150 µM at Interstitial collagenase.

With `c1cncc(Cc2nnn[nH]2)c1`, the IC50 was 48 µM in assay [1], > 150 µM in assay [2], > 150 µM in assay [3] and > 150 µM against Interstitial collagenase.

As to `O=C(Oc1ccsc1)c1cccc(S)n1`, the IC50 in assay [1] came to 77 µM; in assay [2] it was 93 µM; in assay [3], 90 µM; against Interstitial collagenase it was 108 µM.

As for `c1ccc(Cn2nnc(Cc3cccnc3)n2)cc1`, the IC50 (in assay [1]; in assay [2]; in assay [3]; against Interstitial collagenase) was > 150 µM each time.

On to `c1ccc(CCCn2nnc(Cc3cccnc3)n2)cc1`, for which the IC50 (in assay [1]; in assay [2]; in assay [3]; on Interstitial collagenase) was > 150 µM each time.

In the case of `O=C(OCc1cc(F)ccc1F)c1cccc(S)n1`, the IC50 in assay [1] came to 79 µM; in assay [2], 17 µM; in assay [3], 140 µM; at Interstitial collagenase, 114 µM.

Turning to `CCCCCCCn1cc(C2=NCCO2)nn1`, the 50% inhibitory concentration (IC50) (in assay [1]; in assay [2]; in assay [3]; against Interstitial collagenase) was > 150 µM each time.

Consider `c1ccc(CCn2cc(C3=NCCO3)nn2)cc1`, for which the concentration for half-maximal inhibition (IC50) (in assay [1]; in assay [2]; in assay [3]; on Interstitial collagenase) was > 150 µM throughout.

As to `O=C(OCc1ccccc1)c1cccc(S)n1`, the IC50 was determined as 85 µM in assay [1], 82 µM in assay [2], 88 µM in assay [3] and 101 µM against Interstitial collagenase.

As to `CC(C)OC(=O)c1cccc(S)n1`, the IC50 in assay [1] is > 150 µM; in assay [2] it was 146 µM; in assay [3], 132 µM; on Interstitial collagenase it was 121 µM.

As to `C(=C\c1ccccc1)/Cn1nnc(Cc2cccnc2)n1`, the IC50 (in assay [1]; in assay [2]; in assay [3]; against Interstitial collagenase) was > 150 µM throughout.

As for `O=C(OC1CCCCC1)c1cccc(S)n1`, the IC50 in assay [1] stood at 73 µM; in assay [2], 87 µM; in assay [3], 91 µM; on Interstitial collagenase it was 102 µM.

As for `CC(C)OC(=O)c1cccc(=O)[nH]1`, the IC50 in assay [1] was found to be 67 µM; in assay [2], 67 µM; in assay [3], 67 µM; at Interstitial collagenase, 31 µM.
